The values below come from publication PMC2987701 (Bioorganic & medicinal chemistry letters, 2010).

The target of data set [1] is T1, GST-Bfl-1 (Homo sapiens, UniProt Q16548).
T1 sequence (Q16548 1-175): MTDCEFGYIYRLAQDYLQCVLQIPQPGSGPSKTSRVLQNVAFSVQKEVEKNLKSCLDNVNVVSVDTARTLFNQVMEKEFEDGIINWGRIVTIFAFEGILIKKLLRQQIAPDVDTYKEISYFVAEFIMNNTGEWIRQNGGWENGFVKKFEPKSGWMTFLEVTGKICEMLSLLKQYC
Briefly: High-throughput fluorescence polarization. The class given is binding. The note with it: result in words.

For data set [2], the target named is T1, GST-Bfl-1. Briefly: LanthaScreen TR-FRET assay, FITC-Bid BH3 peptide / GST-tagged protein. The format is binding. The note with it: result in words. The method, boiled down: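 Test compound at 10 concentrations (2-fold serial dilution, 10% DMSO), in duplicate wells. Preincubated 1 h at 4 °C with GST-Bfl-1 (7.4 nM working solution, Bis-Tris pH 7.0 buffer). Then FITC-Bid (5.6 nM) plus Tb-antibody (2.5 nM) working solution added, 4 h at room temperature in the dark. Read in time-resolved mode: excitation 340 nm, 0.1 ms delay, 1 ms integration, 5 reads averaged. Signal is the 520/490 nm ratio. Controls were buffer without protein and DMSO.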

Data set [3] concerns H69AR small cell lung tumor cell. Description: Cell-based viability study, tumor cell growth. Further details: species or system human. The note with it: concentration of 10 μM; note [21].
The next data set has as its system mammalian cell line. Briefly: Cell viability in a mammalian cell line. The format is cell-based. The note with it: note [21].

The structures appear in SMILES notation. Entries after “also recorded” stand apart in the source; their conditions may differ.

On to `CN1CCN(C2=C(Cl)C(=O)N(c3ccc(Cl)c(Cl)c3)C2=O)CC1` [Compound 1], for which the “Potency of Bfl-1 inhibition in words (FP / assay not specified)” value at GST-Bfl-1 [1] is reported as “submicromolar potency”. The “Potency of Bfl-1 inhibition in words (TR-FRET)” value on GST-Bfl-1 [2] is recorded as “submicromolar potency”. For the same molecule, the “Inhibition of human H69AR small cell lung tumor cell growth” value in data set [3] is “inhibition of human H69AR small cell lung tumor cell growth was observed”.

Consider `O=C1C(Cl)=C(N2CCCCC2)C(=O)N1c1ccc(Cl)c(Cl)c1` [Compound 19], for which the “Effect on cell viability” value with mammalian cell line (15 μg/mL) is given as “decreased cell viability”.

`CN(C)C1=C(Cl)C(=O)N(c2ccc(Cl)c(Cl)c2)C1=O` [Compound 21]: in the data set on mammalian cell line (concentration not given), the “Effect on cell viability in a mammalian cell line” value is recorded as “not inhibitory to cell viability”. In addition, at GST-Bfl-1 [1], the “Potency of Bfl-1 inhibition in words (FP / assay not specified)” value is recorded as “equipotent to original hit 1; also recorded: Submicromolar”.

For `O=C1C(Cl)=C(N2CCOCC2)C(=O)N1c1ccc(Cl)c(Cl)c1` [Compound 22], the “Potency of Bfl-1 inhibition in words (FP / assay not specified)” value on GST-Bfl-1 [1] is reported as “equipotent to original hit 1; also recorded: Submicromolar”.

For `C[C@@H]1CN(C2=C(Cl)C(=O)N(c3ccc(Cl)c(Cl)c3)C2=O)CCN1` [Compound 24], on GST-Bfl-1 [1], the “Potency of Bfl-1 inhibition in words (FP / assay not specified)” value is listed as “equipotent to original hit 1; also recorded: Submicromolar”.

Take `O=C1C(Cl)=C(N2CCN(CCO)CC2)C(=O)N1c1ccc(Cl)c(Cl)c1` [Compound 28]: the “Potency of Bfl-1 inhibition in words (FP / assay not specified)” value on GST-Bfl-1 [1] was “Submicromolar”.

Consider `O=C1C(Cl)=C(N2CCN(CCOCCO)CC2)C(=O)N1c1ccc(Cl)c(Cl)c1` [Compound 29], for which the “Potency of Bfl-1 inhibition in words (FP / assay not specified)” value on GST-Bfl-1 [1] was “Submicromolar”.

Turning to `O=C1C(Cl)=C(N2CCN(C/C=C/c3ccccc3)CC2)C(=O)N1c1ccc(Cl)c(Cl)c1` [Compound 38], on GST-Bfl-1 [1], the “Potency of Bfl-1 inhibition in words (FP / assay not specified)” value is recorded as “Submicromolar”.
